Reference: ChEMBL document CHEMBL5356943, “Development of anti-HBV agents targeting HBV capsid proteins” (RSC Med Chem, 2023)

How the values were obtained:
[1] = (§1) Ratio of compound EC50 to N-((5-bromopyridin-2-yl)carbamothioyl)-4-chlorobenzamide EC50 for antiviral activity against Hepatitis B virus genotype C infected in chimeric humanized liver mouse model PXB cells assessed as inhibition of HBcrAg level treated with infected cells on day 2 and measured on day 12 to 14 by ELISA; assay type: functional; conditions: time 10-12 day
How it was run: (§2)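 PXB hepatocytes received serially diluted compound on day 2 and HBV genotype C on day 0. After 20–28 h, cells were washed and compound-containing medium renewed. Supernatant antigen on days 12–14 was measured by ELISA to give EC50 (50% antigen reduction). Each value is expressed as a ratio to the EC50 of the parent lead compound in the same antigen assay.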

[2] = as §1, with “HBsAg” for “HBcrAg”; assay type: functional; conditions: time 10-12 day; how it was run: as §2
[3] = Cytotoxicity against human HepG2 cells assessed as reduction in cell viability incubated for 7 days by MTT assay; assay type: toxicity, cell-based; conditions: time 7 day
How it was run: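 HepG2 (human hepatocellular carcinoma) viability by MTT assay, optical density read on a kinetic microplate reader. CC50 is the concentration giving 50% reduction of viability. Mean of at least two independent experiments.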

[4] = Cytotoxicity against human Huh-7 cells assessed as reduction in cell viability by MTT assay; assay type: toxicity, cell-based
How it was run: (§3)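 Each cell line cultured with serially diluted compound, then viability measured by MTT assay on a microplate reader. CC50 is the concentration giving 50% reduction of viability.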

[5] = Cytotoxicity against human Li-7 cells assessed as reduction in cell viability by MTT assay; assay type: toxicity, cell-based; how it was run: as §3
[6] = Cytotoxicity against human HLE cells assessed as reduction in cell viability by MTT assay; assay type: toxicity, cell-based; how it was run: as §3
[7] = Cytotoxicity against human LI90 cells assessed as reduction in cell viability by MTT assay; assay type: toxicity, cell-based; how it was run: as §3
[8] = Cytotoxicity against human HuCCT-1 cells assessed as reduction in cell viability by MTT assay; assay type: toxicity, cell-based; how it was run: as §3
[9] = Cytotoxicity against human RBE cells assessed as reduction in cell viability by MTT assay; assay type: toxicity, cell-based; how it was run: as §3
[10] = Cytotoxicity against human SSP-25 cells assessed as reduction in cell viability by MTT assay; assay type: toxicity, cell-based; how it was run: as §3
[11] = Cytotoxicity against human G415 cells assessed as reduction in cell viability by MTT assay; assay type: toxicity, cell-based; how it was run: as §3
[12] = tested on: Hepatitis B virus; experiment: Antiviral activity against Hepatitis B virus genotype C infected in chimeric humanized liver mouse model PXB cells assessed as inhibition of HBcrAg level treated with infected cells on day 2 and measured on day 12 to 14 by ELISA; assay type: functional, organism-based
How it was run: (§4)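 Human hepatocytes (PXB cells) from chimeric humanized-liver mice were seeded in 96-well plates, with serially diluted compound in fresh medium added on day 2. HBV genotype C was added on day 0. After 20–28 h, cells were PBS-washed and medium plus compound replenished. Supernatants were harvested on days 12–14, and antigen was quantified by ELISA. EC50 is the concentration giving 50% antigen reduction.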

[13] = tested on: Hepatitis B virus; experiment: Antiviral activity against Hepatitis B virus genotype C infected in chimeric humanized liver mouse model PXB cells assessed as inhibition of HBsAg level treated with infected cells on day 2 and measured on day 12 to 14 by ELISA; assay type: functional, organism-based; how it was run: as §4

SMILES | Ratio EC50 [1] | Ratio EC50 [2] | CC50 at 168 h [3] [µM] | other results
O=C(NC(=S)Nc1ccc(Br)cn1)c1ccc(Br)cc1 | >12 | >4.8 | 41.8 | –
O=C(NC(=S)Nc1ccc(C(F)(F)F)cn1)c1ccc(O)cc1 | 0.86 | >4.8 | 23.7 | –
O=C(NC(=S)Nc1ccc(Br)cn1)c1ccc(C(F)(F)F)cc1 | 1.7 | 0.63 | > 100 | CC50 [4]: 92.7 µM; CC50 [5]: > 100 µM; CC50 [6]: > 100 µM; CC50 [7]: 62.1 µM; CC50 [8]: > 100 µM; CC50 [9]: 81.1 µM; CC50 [10]: 76.3 µM; CC50 [11]: > 100 µM
CC(C)c1ccc(C(=O)NC(=S)Nc2ccc(C(F)(F)F)cn2)cc1 | >12 | >4.8 | 61.9 | –
O=C(NC(=S)Nc1ccc(Cl)cn1)c1ccc(Cl)cc1 | 7.5 | 6.9 | 66.3 | –
COc1ccc(C(=O)NC(=S)Nc2ccc(C(F)(F)F)cn2)cc1 | >12 | >4.8 | 75.9 | –
O=C(NC(=S)Nc1cc2ccccc2cn1)c1ccc(Cl)cc1 | 2.9 | 31 | 79.1 | –
O=C(NC(=S)Nc1ccc(Br)cn1)c1ccc(Cl)cc1 | – | – | > 100 | EC50 [12]: 0.044 µM; EC50 [13]: 0.69 µM
Cc1ccc(C(=O)NC(=S)Nc2ccc(C(F)(F)F)cn2)cc1 | >12 | >4.8 | 89.8 | –
O=C(NC(=S)Nc1cc(-c2ccccc2)c(C(F)(F)F)cn1)c1ccc(Cl)cc1 | 22 | 11 | > 100 | –
O=C(NC(=S)Nc1ccc(C(F)(F)F)cn1)c1ccc(Cl)cc1 | 0.032 | 0.005 | > 100 | CC50 [4]: > 100 µM; CC50 [5]: > 100 µM; CC50 [6]: > 100 µM; CC50 [7]: > 100 µM; CC50 [8]: > 100 µM; CC50 [9]: > 100 µM; CC50 [10]: 61.3 µM; CC50 [11]: > 100 µM
O=C(NC(=S)Nc1ccc(C(F)(F)F)cn1)c1ccc(C(F)(F)F)cc1 | 16 | >2.9 | > 100 | –
CC(C)(C)c1ccc(C(=O)NC(=S)Nc2ccc(C(F)(F)F)cn2)cc1 | >12 | >4.8 | > 100 | –
O=C(NC(=S)Nc1ccc(C(F)(F)F)cn1)c1ccc(I)cc1 | >12 | >4.8 | > 100 | –
O=C(NC(=S)Nc1ccc(C(F)(F)F)cn1)c1ccc([N+](=O)[O-])cc1 | 2.7 | 0.37 | > 100 | –
O=C(NC(=S)Nc1ccc(F)cn1)c1ccc(Cl)cc1 | 6.2 | 8.1 | > 100 | –
O=C(NC(=S)Nc1ccc(C(F)(F)F)cn1)c1ccc(Br)cc1 | 3.8 | 2.7 | > 100 | –
O=C(NC(=S)Nc1ccc(C(F)(F)F)cn1)c1ccc(F)cc1 | >12 | >4.8 | 42.2 | –
Cc1ccc(NC(=S)NC(=O)c2ccc(Cl)cc2)nc1 | 3.7 | 3.8 | 43.8 | –
O=C(NC(=S)Nc1ccc([N+](=O)[O-])cn1)c1ccc(Cl)cc1 | 20 | 12 | > 100 | –
O=C(NC(=S)Nc1ccccn1)c1ccc(Cl)cc1 | 7.6 | 5.5 | 26.8 | –
C[C@H](Cn1cnc2c(N)ncnc21)OCP(=O)(O)O [TENOFOVIR ANHYDROUS] | – | – | – | EC50 [12]: 0.36 µM; EC50 [13]: > 2 µM
